Reference: ChEMBL document CHEMBL1125042, “Hypolipidemic activity of rifamycin derivatives” (J Med Chem, 1990)
Values after ≈ are worked out from the molar mass of the structure shown. One block for each compound: values may come before it.

Assays:
Rattus norvegicus [1] = assay: Hypolipidemic activity was determined by measuring the % serum HDL-cholesterol in normal rat at the specified dose of 30 mg/kg; type: functional, organism-based; set-up: dose 30 mg/kg
How it was run: (§1)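 Male Wistar rats (200–230 g, n=8 per group) were given oral doses in PEG 400 and fasted 16 h before being killed under pentothal. Paired sera were pooled with 0.05% EDTA and 0.01% thimerosal, and LDL/HDL were separated by ultracentrifugation. Cholesterol was measured enzymatically. Results are % versus vehicle control, mean ± SEM of four serum pools, Student's t test.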

Rattus norvegicus [2] = assay: Hypolipidemic activity was determined by measuring the % serum HDL in hypercholesterolemic RICO rat at a dose of 30 mg/kg; type: functional, organism-based; set-up: dose 30 mg/kg
How it was run: (§2)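 Genetically hypercholesterolemic RICO rats (Tif:RAI,f,SPF) were dosed orally for 7 days. Sera were collected after a 16 h fast and pooled in pairs. LDL (1.006–1.040 g/cm³) and HDL infranatant were separated by ultracentrifugation. Cholesterol and triglycerides were measured enzymatically. Results are % change versus vehicle control, mean ± SEM of four pools.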

Rattus norvegicus [3] = assay: Hypolipidemic activity was determined by measuring the % serum cholesterol in rat at the specified dose of 10 mg/kg; type: functional, organism-based; set-up: dose 10 mg/kg; how it was run: as §1
Rattus norvegicus [4] = assay: Hypolipidemic activity was determined by measuring the % serum HDL in normal rat at a dose of 3 mg/kg; type: functional, organism-based; set-up: dose 3 mg/kg
How it was run: (§3)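 Normal male Wistar rats (200–230 g), eight per group, were dosed orally in PEG 400 once daily for 7 days. They were fasted 16 h and killed 24 h after the last dose. Serum from pairs was pooled and LDL/HDL fractions were ultracentrifuged. Cholesterol and triglycerides were measured enzymatically. Results are % versus vehicle control, mean ± SEM of four pools, Student's t test.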

Rattus norvegicus [5] = assay: Hypolipidemic activity was determined by measuring the % serum triglycerides in normal rat at a dose of 10 mg/kg; type: functional, organism-based; set-up: dose 10 mg/kg; how it was run: as §3
Rattus norvegicus [6] = assay: Hypolipidemic activity was determined by measuring the % serum HDL in hypercholesterolemic RICO rat at a dose of 10 mg/kg; type: functional, organism-based; set-up: dose 10 mg/kg; how it was run: as §2
Rattus norvegicus [7] = assay: Hypolipidemic activity was determined by measuring the % serum triglycerides in hypercholesterolemic RICO rat at a dose of 30 mg/kg; type: functional, organism-based; set-up: dose 30 mg/kg; how it was run: as §2
Rattus norvegicus [8] = assay: Hypolipidemic activity was determined by measuring the % serum LDL-cholesterol in normal rat at the specified dose of 10 mg/kg; type: functional, organism-based; set-up: dose 10 mg/kg; how it was run: as §1
Rattus norvegicus [9] = assay: Hypolipidemic activity was determined by measuring the % serum triglycerides in hypercholesterolemic RICO rat at a dose of 3 mg/kg; type: functional, organism-based; set-up: dose 3 mg/kg; how it was run: as §2
Rattus norvegicus [10] = assay: Hypolipidemic activity was determined by measuring the % serum LDL in normal rat at a dose of 3 mg/kg; type: functional, organism-based; set-up: dose 3 mg/kg; how it was run: as §3
Rattus norvegicus [11] = assay: Hypolipidemic activity was determined by measuring the % serum HDL-cholesterol in normal rat at the specified dose of 10 mg/kg; type: functional, organism-based; set-up: dose 10 mg/kg; how it was run: as §1
Rattus norvegicus [12] = assay: Hypolipidemic activity was determined by measuring the % serum cholesterol in normal rat at a dose of 10 mg/kg; type: functional, organism-based; set-up: dose 10 mg/kg; how it was run: as §3
Rattus norvegicus [13] = assay: Hypolipidemic activity was determined by measuring the % serum cholesterol in normal rat at a dose of 30 mg/kg; type: functional, organism-based; set-up: dose 30 mg/kg; how it was run: as §3
Rattus norvegicus [14] = assay: Hypolipidemic activity was determined by measuring the % serum cholesterol in hypercholesterolemic RICO rat at a dose of 30 mg/kg; type: functional, organism-based; set-up: dose 30 mg/kg; how it was run: as §2
Rattus norvegicus [15] = assay: Hypolipidemic activity was determined by measuring the % serum cholesterol in normal rat at a dose of 1 mg/kg; type: functional, organism-based; set-up: dose 1 mg/kg; how it was run: as §3
Rattus norvegicus [16] = assay: Hypolipidemic activity was determined in male rats, and high-density lipoprotein level was determined at 10 mg/kg; type: functional
How it was run: (§4)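 Male Wistar rats (200–230 g), eight per group, were dosed orally in PEG 400 at 8 a.m. for 4 days, plus a second dose at 4 p.m. on day 4. Rats were fasted 16 h and killed 16 h after the last dose. Sera from pairs of rats were pooled. LDL (up to 1.040 g/cm³) was separated by ultracentrifugation and the HDL infranatant taken. Cholesterol was measured enzymatically. Results are % versus vehicle control, mean ± SEM of four pools, Student's t test.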

Rattus norvegicus [17] = assay: Hypolipidemic activity was determined by measuring the % serum triglycerides in normal rat at a dose of 1 mg/kg; type: functional, organism-based; set-up: dose 1 mg/kg; how it was run: as §3
Rattus norvegicus [18] = assay: Hypolipidemic activity was determined by measuring the % serum cholesterol in rat at the specified dose of 30 mg/kg; type: functional, organism-based; set-up: dose 30 mg/kg; how it was run: as §1
Rattus norvegicus [19] = assay: Hypolipidemic activity was determined by measuring the % serum HDL in hypercholesterolemic RICO rat at a dose of 3 mg/kg; type: functional, organism-based; set-up: dose 3 mg/kg; how it was run: as §2
Rattus norvegicus [20] = assay: Hypolipidemic activity was determined by measuring the % serum HDL in normal rat at a dose of 10 mg/kg; type: functional, organism-based; set-up: dose 10 mg/kg; how it was run: as §3
Rattus norvegicus [21] = assay: Hypolipidemic activity was determined by measuring the % serum LDL in normal rat at a dose of 10 mg/kg; type: functional, organism-based; set-up: dose 10 mg/kg; how it was run: as §3
Rattus norvegicus [22] = assay: Hypolipidemic activity was determined by measuring the % serum triglycerides in normal rat at a dose of 30 mg/kg; type: functional, organism-based; set-up: dose 30 mg/kg; how it was run: as §3
Rattus norvegicus [23] = assay: Hypolipidemic activity was determined by measuring the % serum LDL-cholesterol in hypercholesterolemic RICO rat at a dose of 10 mg/kg; type: functional, organism-based; set-up: dose 10 mg/kg; how it was run: as §2
Rattus norvegicus [24] = assay: Tested for hypolipidemic activity in male rats, cholesterol was determined in serum at 10 mg/kg; type: functional
How it was run: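 Groups of eight male Wistar rats (200–230 g) dosed orally in PEG 400, either daily for 7 days (killed 24 h after the last dose) or for 4 days with a second dose on day 4 (killed 16 h later). Fasted 16 h. Paired sera pooled, lipoproteins separated by ultracentrifugation (1.006 and 1.040 g/cm³), HDL taken as the infranatant. Cholesterol measured enzymatically; % vs vehicle, mean ± SEM of four pools.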

Rattus norvegicus [25] = assay: Hypolipidemic activity was determined by measuring the % serum cholesterol in hypercholesterolemic RICO rat at a dose of 3 mg/kg; type: functional, organism-based; set-up: dose 3 mg/kg; how it was run: as §2
Rattus norvegicus [26] = assay: Hypolipidemic activity was determined by measuring the % serum cholesterol in hypercholesterolemic RICO rat at a dose of 10 mg/kg; type: functional, organism-based; set-up: dose 10 mg/kg; how it was run: as §2
Rattus norvegicus [27] = assay: Hypolipidemic activity was determined by measuring the % serum cholesterol in normal rat at a dose of 3 mg/kg; type: functional, organism-based; set-up: dose 3 mg/kg; how it was run: as §3
Rattus norvegicus [28] = assay: Hypolipidemic activity was determined by measuring the % serum triglycerides in hypercholesterolemic RICO rat at a dose of 10 mg/kg; type: functional, organism-based; set-up: dose 10 mg/kg; how it was run: as §2
Rattus norvegicus [29] = assay: Hypolipidemic activity was determined by measuring the % serum LDL-cholesterol in normal rat at the specified dose of 30 mg/kg; type: functional, organism-based; set-up: dose 30 mg/kg; how it was run: as §1
Rattus norvegicus [30] = assay: Hypolipidemic activity was determined by measuring the % serum LDL in normal rat at a dose of 30 mg/kg; type: functional, organism-based; set-up: dose 30 mg/kg; how it was run: as §3
Rattus norvegicus [31] = assay: Hypolipidemic activity was determined by measuring the % serum triglycerides in normal rat at a dose of 3 mg/kg; type: functional, organism-based; set-up: dose 3 mg/kg; how it was run: as §3
Rattus norvegicus [32] = assay: Hypolipidemic activity was determined by measuring the % serum LDL in normal rat at a dose of 1 mg/kg; type: functional, organism-based; set-up: dose 1 mg/kg; how it was run: as §3
Rattus norvegicus [33] = assay: Hypolipidemic activity was determined by measuring the % serum LDL-cholesterol in hypercholesterolemic RICO rat at a dose of 3 mg/kg; type: functional, organism-based; set-up: dose 3 mg/kg; how it was run: as §2
Rattus norvegicus [34] = assay: Hypolipidemic activity was determined by measuring the % serum HDL in normal rat at a dose of 1 mg/kg; type: functional, organism-based; set-up: dose 1 mg/kg; how it was run: as §3
Rattus norvegicus [35] = assay: Hypolipidemic activity was determined by measuring the % serum HDL in normal rat at a dose of 30 mg/kg; type: functional, organism-based; set-up: dose 30 mg/kg; how it was run: as §3
Staphylococcus aureus = assay: Antibacterial activity against Staphylococcus aureus 10B; type: functional
How it was run: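 Agar dilution on DST agar with 2-fold drug dilutions. Inoculum of 10⁴ viable S. aureus 10B was taken from liquid-nitrogen stock, thawed 30 min and not subcultured. It was applied by multipoint replicator and incubated overnight at 37 °C. MIC is the lowest concentration inhibiting growth relative to control cultures.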

Rattus norvegicus [36] = assay: Hypolipidemic activity was determined in male rats, and low-density lipoprotein level was determined at 10 mg/kg; type: functional; how it was run: as §4
Rattus norvegicus [37] = assay: Hypolipidemic activity was determined by measuring the % serum LDL-cholesterol in hypercholesterolemic RICO rat at a dose of 30 mg/kg; type: functional, organism-based; set-up: dose 30 mg/kg; how it was run: as §2
[38] = Inhibitory activity against RNA polymerase was determined; set-up: species or system Escherichia coli
How it was run: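 E. coli DNA-dependent RNA polymerase inhibition measured in vitro on ether-extracted, permeabilized E. coli cells.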

MIC (Staphylococcus aureus): 64 µg/mL (≈ 59.2 µM)
IC50 [38]: > 100 µg/mL
Structure (SMILES): COC1/C=C/OC2(C)Oc3c(C)c(OC(=O)C(C)(C)C)c4c(c3C2=O)C(=O)C(N2CCN(Cc3c(C)cc(C)cc3C)CC2)=C(C4=O)N(C(=O)C(C)(C)C)C(=O)/C(C)=C\C=C\C(C)C(O)C(C)C(O)C(C)C(OC(C)=O)C1C (configuration not stated)
Serum HDL-cholesterol (Rattus norvegicus [1]): -27%
Serum HDL-cholesterol (Rattus norvegicus [2]): -45%
Serum cholesterol (Rattus norvegicus [3]): -16%
Serum HDL-cholesterol (Rattus norvegicus [4]): -4%
Serum triglyceride (Rattus norvegicus [5]): -17%
Serum HDL-cholesterol (Rattus norvegicus [6]): -24%
Serum triglyceride (Rattus norvegicus [7]): -47%
Serum LDL-cholesterol (Rattus norvegicus [8]): -26%
Serum triglyceride (Rattus norvegicus [9]): -11%
Serum LDL-cholesterol (Rattus norvegicus [10]): -34%
Serum HDL-cholesterol (Rattus norvegicus [11]): -11%
Serum cholesterol (Rattus norvegicus [12]): -19%
Serum cholesterol (Rattus norvegicus [13]): -27%
Serum cholesterol (Rattus norvegicus [14]): -50%
Serum cholesterol (Rattus norvegicus [15]): -5%
Activity (Rattus norvegicus [16]): -33%
Serum triglyceride (Rattus norvegicus [17]): 14%
Serum cholesterol (Rattus norvegicus [18]): -33%
Serum HDL-cholesterol (Rattus norvegicus [19]): -6%
Serum HDL-cholesterol (Rattus norvegicus [20]): -21%
Serum LDL-cholesterol (Rattus norvegicus [21]): -56%
Serum triglyceride (Rattus norvegicus [22]): -22%
Serum LDL-cholesterol (Rattus norvegicus [23]): -53%
Activity (Rattus norvegicus [24]): -30%
Serum cholesterol (Rattus norvegicus [25]): -12%
Serum cholesterol (Rattus norvegicus [26]): -29%
Serum cholesterol (Rattus norvegicus [27]): -4%
Serum triglyceride (Rattus norvegicus [28]): -32%
Serum LDL-cholesterol (Rattus norvegicus [29]): -68%
Serum LDL-cholesterol (Rattus norvegicus [30]): -51%
Serum triglyceride (Rattus norvegicus [31]): 14%
Serum LDL-cholesterol (Rattus norvegicus [32]): -8%
Serum LDL-cholesterol (Rattus norvegicus [33]): -35%
Serum HDL-cholesterol (Rattus norvegicus [34]): 0%
Serum HDL-cholesterol (Rattus norvegicus [35]): -34%
Activity (Rattus norvegicus [36]): -55%
Serum LDL-cholesterol (Rattus norvegicus [37]): -69%

MIC (Staphylococcus aureus): 8 µg/mL (≈ 8.38 µM)
Structure (SMILES): COC1/C=C/OC2(C)Oc3c(C)c(O)c4c(O)c(c(N5CCN(Cc6c(C)cc(C)cc6C)CC5)c(O)c4c3C2=O)NC(=O)/C(C)=C\C=C\C(C)C2OC(C)(C)OC(C2C)C(C)C(OC(C)=O)C1C (configuration not stated)
Activity (Rattus norvegicus [16]): -27%
Activity (Rattus norvegicus [24]): -14%
Activity (Rattus norvegicus [36]): -6%

MIC (Staphylococcus aureus): 2 µg/mL (≈ 2.19 µM)
Structure (SMILES): COC1/C=C/OC2(C)Oc3c(C)c(O)c4c(O)c(c(N5CCN(Cc6c(C)cc(C)cc6C)CC5)c(O)c4c3C2=O)NC(=O)/C(C)=C\C=C\C(C)C(O)C(C)C(=O)C(C)C(OC(C)=O)C1C (configuration not stated)
Activity (Rattus norvegicus [16]): -23%
Activity (Rattus norvegicus [24]): -18%
Activity (Rattus norvegicus [36]): -1%
